Published values gathered from unrelated publications.
Compare with care: the assays were run in different laboratories.
Target: BMP-2-inducible protein kinase (BMP2K, Homo sapiens, UniProt Q9NSY1)

| Structure (SMILES) | observed | technique | tested at | remaining binding |
| --- | --- | --- | --- | --- |
| FC(F)(F)c1ccc2c(c1)nc(-c1cccnc1)n2C1CC1 | cell-free assay | competition with immobilised ligand | 1 µM | 100% |
| COc1ccnn2ncc(-c3ccnc(N(C)C)n3)c12 | binding |  | 1 µM | 100% |
| CNC(=O)[C@@H]1CC[C@@H](n2c(-c3ccc4cnccc4c3)nc3ccc(C(=O)NCc4cccc(C(N)=O)c4)cc32)C1 | binding | competition with immobilised ligand | 1 µM | 95% |
| Cc1cc(NC(=O)c2cccc(S(F)(F)(F)(F)F)c2)cc(-n2ccn3nc(-c4cccnc4)cc23)c1 | cell-free assay | competition with immobilised ligand | 1 µM | 65.9% |
| CN(C)c1nccc(-c2cnn3ncccc23)n1 | binding |  | 1 µM | 100% |
| O=C(NCCCN1CCOCC1)c1ccc(Nc2nccc(-c3cc4ccccc4s3)n2)cc1 | binding | competition with immobilised ligand | 1 µM | 0.7% |
| CNC(=O)c1ccc(Nc2ncc(C(F)(F)F)c(NCc3nccnc3N(C)S(C)(=O)=O)n2)cc1 | cell-free assay | competition with immobilised ligand | 0.1 µM | 81% |
| N[C@@H]1CCN(c2nccc(-c3cnn4ncccc34)n2)C1 | binding |  | 1 µM | 100% |
| O=C(c1ccc(Nc2ncc(Cl)c(-c3ccc(Cl)s3)n2)cc1)N1CCC(N2CCCC2)CC1 | binding | competition with immobilised ligand | 1 µM | 0.1% |
| C=CC(=O)N1CCC(C(=O)NCC(=O)N2CCN(c3nc(-c4cnc(N)nc4C(F)F)nc(N4CCOCC4)n3)CC2)CC1 | binding | competition with immobilised ligand | 1 µM | 94% |
| O=C(O)[C@H]1[C@H](Cn2nnc3ccccc3c2=O)CC[C@@H]1C(=O)c1ccc(OCCC2CCOCC2)cc1 | cell-free assay | competition with immobilised ligand | 1 µM | 86% |
| CC1CCCN1c1nccc(-c2cnn3ncccc23)n1 (stereo not shown) | binding |  | 1 µM | 95% |
| O=C(NCC1CCOCC1)c1n[nH]cc1NC(=O)c1c(F)cccc1F | binding | competition with immobilised ligand | 1 µM | 81% |
| C[C@@H]1CCN(c2nccc(-c3cnn4ncccc34)n2)C1 | binding |  | 1 µM | 97% |
| Cc1cnc(Nc2ccc(C(=O)N3CCC(N4CCCC4)CC3)cc2)nc1-c1cc2ccccc2s1 | binding | competition with immobilised ligand | 1 µM | 0.2% |
| CN(C)c1ncnc(-c2ccc3nc(Nc4cc(CN5CCN(C(=O)CC(F)(F)F)CC5)ccn4)[nH]c3c2)c1Cl | cell-free assay | competition with immobilised ligand | 1 µM | 100% |
| CCN1CCN(Cc2ccc(C(=O)Nc3ccc(C)c(Oc4ccc5c(c4)CC(=O)N5)c3)cc2C(F)(F)F)CC1 | binding | competition with immobilised ligand | 1 µM | 100% |
| CN(c1nccc(-c2cnn3ncccc23)n1)C1CC1 | binding |  | 1 µM | 100% |
| O=C1NC(c2ccccn2)Sc2ccccc21 (stereo not shown) | cell-free assay | competition with immobilised ligand | 1 µM | 88% |
| FC(F)(F)Oc1cccc(-c2cnc3ccc(-c4ccncc4)nn23)c1 | binding | competition with immobilised ligand | 5 µM | 8.3% |
| COc1cc(-c2cn(C3CCc4c(F)cccc4N(CC(F)(F)F)C3=O)nn2)ccc1-n1cnc(C)c1 (stereo not shown) | cell-free assay | competition with immobilised ligand | 1 µM | 100% |
| F[C@@H]1CCN(c2nccc(-c3cnn4ncccc34)n2)C1 | binding |  | 1 µM | 100% |
